Bioassay records deposited in PubChem BioAssay by The Scripps Research Institute Molecular Screening Center.
Shown are actives, neighbours in structure and some others; about 2.3% of the full set was active somewhere.
V1R ag counter = V1a receptor agonism, counter-screen for OXTR agonists; activation, % at 3 µM; CHO-V1R cells, Fluo-8 calcium fluorescence, agonist mode; 0% DMSO, 100% 3 nM vasopressin; actives 0.25% (n = 320,000); P37288; AID 2797;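 active means activation above the mean activation of all tested compounds plus 3 SD, per screening run, cut at about 20% in these data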;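 further: signal is peak over basal fluorescence ratio across a 100 second FLIPR read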
OXTR potentiate = potentiates the human oxytocin receptor response; P30559; CHO-OTR cells, Fluo-8 calcium fluorescence, potentiator mode; 0% = oxytocin EC15, 100% = EC100; activation, % at 3 µM; actives 0.061% (n = 320,000); AID 2445;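 active means activation above that plate's cutoff, the mean activation of tested compounds plus 3 SD, cut at about 6.6% in these data, passing the limit was not always enough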;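 further: 100% uses oxytocin at 75 nM as the full agonist control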
Target sequence (P30559 whole entry, looked up): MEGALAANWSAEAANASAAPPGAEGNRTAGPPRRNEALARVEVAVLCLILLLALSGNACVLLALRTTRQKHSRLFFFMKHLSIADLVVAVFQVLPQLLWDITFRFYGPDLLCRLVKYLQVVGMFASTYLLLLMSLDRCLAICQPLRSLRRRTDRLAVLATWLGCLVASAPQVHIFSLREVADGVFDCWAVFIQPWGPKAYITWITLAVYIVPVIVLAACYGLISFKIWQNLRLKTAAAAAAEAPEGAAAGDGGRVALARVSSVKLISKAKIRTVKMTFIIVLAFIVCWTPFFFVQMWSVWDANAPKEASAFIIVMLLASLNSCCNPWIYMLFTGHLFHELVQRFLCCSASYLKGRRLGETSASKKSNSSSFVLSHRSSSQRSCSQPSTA
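Replication – single well per compound, singlicate · Assay system – CHO cell line stably expressing human OTR · Timing – 6 min pre-incubation, 100 s read · Measure – normalized max/min fluorescence ratio, % activation · Doses – 3.0 µM, one dose · Detection – Fluo-8 calcium dye fluorescence · Probe or stimulus – oxytocin near EC15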
OXTR ag = activates the human oxytocin receptor | CHO-OTR cells, Fluo-8 calcium fluorescence; normalized: DMSO 0%, oxytocin 100% | AID 2435 | activation, % at 3 µM | actives 0.32% (n = 320,000);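 active means activation above the mean of all tested compounds plus 3 SD, cutoff set per screening run, cut at about 20% in these data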;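 further: peak over basal fluorescence ratio from a 100 s FLIPR kinetic read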
TAAR1 ag = human TAAR1 agonism; CHO RD-HGA16 TAAR1, Fluo-8 calcium fluorescence; vehicle wells 0%, saturating PEA agonist 100%; Q96RJ0; activation, % at 3 µM; actives 0.99% (n = 360,000);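 active means activation above the mean activation of all test compounds in the run plus 3 SD, cut at about 38% in these data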
Target sequence (Q96RJ0 whole entry, looked up): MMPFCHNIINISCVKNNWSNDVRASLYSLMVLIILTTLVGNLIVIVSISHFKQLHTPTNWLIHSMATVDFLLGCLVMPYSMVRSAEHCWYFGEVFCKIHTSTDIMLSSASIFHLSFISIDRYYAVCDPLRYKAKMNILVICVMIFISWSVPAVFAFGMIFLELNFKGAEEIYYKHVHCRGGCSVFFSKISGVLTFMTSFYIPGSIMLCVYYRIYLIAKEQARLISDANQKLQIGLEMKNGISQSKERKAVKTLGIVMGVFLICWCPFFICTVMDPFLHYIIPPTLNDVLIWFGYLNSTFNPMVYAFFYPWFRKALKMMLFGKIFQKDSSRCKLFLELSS
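Test system: RD-HGA16 (CHO) cells co-expressing Gα16 and hTAAR1 / Benchmarks: DMSO vehicle as 0%, PEA at EC100 as 100% / Repeats: no replicates (n 1) / Measure: % activation from peak over basal fluorescence ratio, DMSO-to-PEA scaled / Timing: 17-24 h plating, Fluo-8 75 min 37 °C, 30 min RT / Technique: kinetic Fluo-8 calcium fluorescence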
TAAR1 antagonist = human TAAR1 antagonism | CHO RD-HGA16 TAAR1, Fluo-8 calcium fluorescence, antagonist | inhibition, % at 3 µM | actives 1.5% (n = 360,000) | Q96RJ0;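 active means inhibition above a per-plate cutoff, the mean inhibition of test compounds on that plate plus 3 SD, cut at about 49% in these data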;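 further: 0% = DMSO plus EC80 beta-PEA response and 100% = DMSO alone without agonist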
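Assay system: CHO-derived RD-HGA16 cells stably expressing human TAAR1 plus Gα16. Timing: 140 s kinetic read after compound, 140 s after agonist. Technique: kinetic Fluo-8 calcium fluorescence measurement. Measure: % inhibition of agonist calcium response.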
TAAR1 nonsel count = nonselective antagonism, TAAR1 counter-screen | shares compounds with TAAR1 antagonist | actives 77% (n = 2,400) | counterscreen cell line, calcium fluorescence, antagonist mode | AID 651780 | inhibition, % at 3 µM; in the data active means inhibition above about 22%;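 further: CHO-Ga16 host cells stimulated with ATP at an EC80 level; 0% = agonist EC80 plus vehicle and 100% = vehicle without agonist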
TAAR1 ant conf = human TAAR1 antagonism, confirmed | shares compounds with TAAR1 antagonist | AID 651785 | actives 40% (n = 2,400) | TAAR1-expressing cells, fluorescence antagonist read-out | inhibition, % at 3 µM; in the data active means inhibition above about 49%;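 further: CHO-Ga16 host cells challenged with agonist PEA near its EC80; 0% = agonist at EC80 plus vehicle and 100% = vehicle with no agonist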
Ga16 nonsel ag = counter-screen for TAAR1 antagonists: nonselective Ga16 agonists; shares compounds with TAAR1 antagonist; Ga16-expressing cells, calcium fluorescence, agonist counterscreen; activation, % at 3 µM; actives 18% (n = 2,400); in the data active means activation above about 12%;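 further: 0% = vehicle wells and 100% = saturating stimulus response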
TAAR1 ag counter = counter-screen for human TAAR1 antagonists: TAAR1 agonists; shares compounds with TAAR1 antagonist; hTAAR1 cell line, fluorescence activation, agonist mode; activation, % at 3 µM; actives 2% (n = 2,400); AID 651955; in the data active means activation above about 37%;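 further: CHO cells stably expressing TAAR1 with calcium dye readout; 0% = DMSO vehicle and 100% = full agonist response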
* = called active by the depositor; x = no result given.

SMILES	V1R ag counter	OXTR potentiate	OXTR ag	TAAR1 ag	TAAR1 antagonist	TAAR1 nonsel count	TAAR1 ant conf	Ga16 nonsel ag	TAAR1 ag counter
CCCC(C(=O)NC1CCCC1)N(Cc1ccc2c(c1)OCO2)C(=O)c1snc(C(N)=O)c1N (stereo not drawn)	1	-5	0	17	63*	28*	49*	9	11
Cc1cc2nc(-c3ccco3)c(Cc3cccc(Cl)c3)n2c(C)c1Br	x	x	x	0	-3	x	x	x	x
O=C(Nc1ccc(N2CCN(C(=O)c3ccco3)CC2)c(Cl)c1)c1cc2ccccc2o1	4	-18	2	16	84*	41*	67*	10	10
COc1ccc(OC)c(/C=N/Nc2cc(C)nc(N3CCOCC3)n2)c1	-1	-4	-2	3	19	x	x	x	x
Cc1ccc(C)c(OCCC(=O)NNC(=O)c2ccccc2F)c1	0	-2	0	2	-18	x	x	x	x
O=C(Nc1ccc(F)cc1F)N1CCC(c2nc3ccccc3o2)CC1	2	0	0	7	-4	x	x	x	x
Cc1cc(C)c2cc(C(=O)N3CCN(c4ncccc4C(F)(F)F)CC3)[nH]c2c1	0	-9	-1	5	-14	x	x	x	x
COc1cc(OC)c(N(C)S(=O)(=O)c2cccc(C(=O)Nc3nccs3)c2)cc1Cl	2	-6	4	10	63*	28*	45	8	3
CCCC(=O)Nc1ccc(C(=O)NNC(=S)NC(=O)c2cccs2)cc1	-1	-3	-2	2	-16	x	x	x	x
CC(C)c1ccc(CNC(=O)C(=O)Nc2nccs2)cc1	1	-7	0	5	3	x	x	x	x
O=C(c1ccncc1)c1ccc(N2CCN(C3CC(=O)N(Cc4cccs4)C3=O)CC2)cc1 (stereo not drawn)	16	-8	10	16	58*	36*	50*	14*	11
CCc1cccc(NC(=O)Cc2ccc(OC)c(OC)c2)c1	6	-10	6	5	-7	x	x	x	x
CCC(=O)N1CCN(c2ccc(NC(=O)c3cc4ccccc4o3)cc2Cl)CC1	9	-19	9	25	73*	49*	66*	13*	12
CC1(C(=O)NCC2CCCO2)Oc2cccnc2NC1=O (stereo not drawn)	1	-1	1	0	-1	x	x	x	x
CC(C)(C)C(=O)Nc1ccccc1C(=O)NCc1cccnc1	1	-11	0	6	-12	x	x	x	x
CCC(NC(=O)C(C)NC)C(=O)N1CCCC1C(=O)NC1CCCc2ccccc21 (stereo not drawn)	0	4	1	4	9	x	x	x	x
COC(=O)[C@]12CCCCC=C1N(CCc1ccc(OC)c(OC)c1)C(=O)[C@H](CC(=O)NCc1cccc3ccccc13)C2	x	x	x	5	43	x	x	x	x
CC(C)CN1CC(=O)N2C(c3ccccc3)c3[nH]c4ccccc4c3C[C@H]2C1=O (stereo partly drawn)	3	-1	4	36	61*	23*	45	13*	18
Cc1cccc(C(=O)OC2CCOC2=O)c1O (stereo not drawn)	0	4	1	1	-27	x	x	x	x
CCOC(=O)CN(C(=O)COc1nc(-c2ccccc2)cc(C)c1C#N)c1cccc(OC)c1	0	-5	-1	10	55*	25*	46	6	8
Cc1ccc(C)c(N2CCN(C(=O)c3ccc(NC4=NC5CS(=O)(=O)CC5S4)cc3)CC2)c1 (stereo not drawn)	0	-7	-1	2	-10	x	x	x	x
COc1ccc(CNC(=O)c2ccc(Cn3cc(Br)cn3)o2)cc1	0	-4	-1	1	-22	x	x	x	x
CCc1ccc(C(=O)OCC(=O)N(CCOC)c2c(N)n(Cc3ccccc3)c(=O)[nH]c2=O)cc1	0	-1	-1	0	-12	x	x	x	x
O=C(Nc1ccc(-c2nnc(-c3ccco3)o2)cc1)C(c1ccccc1)c1ccccc1	1	-5	1	18	74*	32*	43	6	2
CCCCCCSc1cccc(-c2nc3ccc(C)cn3c2NCc2ccccc2)c1	0	-14	-2	5	52*	18	18	1	3
SMILES	V1R ag counter	OXTR potentiate	OXTR ag	TAAR1 ag	TAAR1 antagonist	TAAR1 nonsel count	TAAR1 ant conf	Ga16 nonsel ag	TAAR1 ag counter
COc1cc(/C=N/n2cnnc2)ccc1OC(=O)c1ccncc1	1	-18	0	2	107*	6	4	1	-1
COc1cc(-c2noc(C)c2/C=C/c2cccc([N+](=O)[O-])c2)cc(OC)c1OC	0	-10	-1	11	74*	28*	42	2	0
Cc1ccc2nc(NC(=O)CSCc3ccccc3)sc2c1	2	-8	-2	29	50*	5	41	8	23
CCOc1ccccc1NC(=O)CNC(=O)c1nn(-c2ccc(OC)c(OC)c2)c(=O)c2ccccc12	-1	-5	-2	17	60*	30*	41	7	14
COc1ccc(C(=O)Nc2cccc(/C(C)=N/NC(=O)c3ccc([N+](=O)[O-])c(C)c3)c2)cc1OC	0	-7	0	21	60*	44*	66*	12*	10
COc1ccc(CCN2C(=O)c3cccc4c(C(=O)N5CCCCC5)ccc(c34)C2=O)cc1OC	3	-5	1	21	61*	36*	61*	12*	13
O=C(c1cc(-c2ccccc2Cl)nc2ccccc12)N1CCC1	-1	-11	-1	1	12	x	x	x	x
N#Cc1c(Cl)cccc1N1CCC(C(N)=O)CC1	1	-1	-1	6	-4	x	x	x	x
Cc1ccc(/C=N/NC(=O)CSc2nnc(-c3ccc(Cl)cc3)n2-c2ccc(Cl)cc2)o1	-1	-11	-2	14	56*	22*	52*	7	10
COc1ccc2c(c1)C(SCC(=O)NCCc1ccc(Cl)cc1)CC(C)(C)O2 (stereo not drawn)	0	-6	-3	6	62*	18	43	6	35
CCCCCCN1C[C@@H](O)[C@H](n2cc(-c3ccc(F)cc3)nn2)C[C@@H]1c1ccc(C)cc1	x	x	x	-2	-3	x	x	x	x
C[C@H](CO)N1C[C@H](C)[C@@H](CN(C)S(=O)(=O)c2ccc3ccccc3c2)OCc2cnnn2CCCC1=O	x	x	x	0	-4	x	x	x	x
